Key:
Format in all cases: functional
[1] = test system: UACC-257; test: Growth inhibition of human UACC257 cells at 10 uM relative to control; details: values are per cent of control
How it was run: (§1)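 Single-dose NCI human tumour cell line screen, run by the NIH. Percent inhibition of cell line growth was calculated by comparison with untreated samples.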

[2] = test system: SNB-75; test: Growth inhibition of human SNB75 cells at 10 uM relative to control; details: values are per cent of control; how it was run: as §1
[3] = test system: HCT-15; test: Growth inhibition of human HCT15 cells at 10 uM relative to control; details: values are per cent of control
How it was run: (§2)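 Single-dose preliminary screen in the NCI human cancer cell line panel, run by the NIH. Percent inhibition of cell line growth was calculated by comparison with untreated samples.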

[4] = test system: MCF7; test: Growth inhibition of human MCF7 cells at 10 uM relative to control; details: values are per cent of control; how it was run: as §2
[5] = test system: CCRF-CEM; test: Growth inhibition of human CCRF-CEM cells at 10 uM relative to control; details: values are per cent of control; how it was run: as §2
[6] = test system: A549; test: Growth inhibition of human A549 cells at 10 uM relative to control; details: values are per cent of control; how it was run: as §2
[7] = test system: BT-549; test: Growth inhibition of human BT549 cells at 10 uM relative to control; details: values are per cent of control; how it was run: as §2
[8] = test system: PC-3; test: Growth inhibition of human PC3 cells at 10 uM relative to control; details: values are per cent of control; how it was run: as §2
[9] = test system: TK-10; test: Growth inhibition of human TK10 cells at 10 uM relative to control; details: values are per cent of control; how it was run: as §1
[10] = test system: LOX IMVI; test: Growth inhibition of human LOXIMVI cells at 10 uM relative to control; details: values are per cent of control; how it was run: as §2
[11] = test system: COLO 205; test: Growth inhibition of human COLO205 cells at 10 uM relative to control; details: values are per cent of control; how it was run: as §2
[12] = test system: NCI-H460; test: Growth inhibition of human NCI-H460 cells at 10 uM relative to control; details: values are per cent of control; how it was run: as §2
[13] = test system: HT-29; test: Growth inhibition of human HT-29 cells at 10 uM relative to control; details: values are per cent of control; how it was run: as §2
[14] = test system: OVCAR-8; test: Growth inhibition of human OVCAR8 cells at 10 uM relative to control; details: values are per cent of control; how it was run: as §2
[15] = test system: ACHN; test: Growth inhibition of human ACHN cells at 10 uM relative to control; details: values are per cent of control; how it was run: as §2
[16] = test system: SN12C; test: Growth inhibition of human SN12C cells at 10 uM relative to control; details: values are per cent of control; how it was run: as §2
[17] = test system: MDA-MB-468; test: Growth inhibition of human MDA-MB-468 cells at 10 uM relative to control; details: values are per cent of control; how it was run: as §2
[18] = cells; details: Homo sapiens, Cancer cell lines
[19] = test system: HOP-92; test: Growth inhibition of human HOP92 cells at 10 uM relative to control; details: values are per cent of control; how it was run: as §2
[20] = test system: NCI-H522; test: Growth inhibition of human NCI-H522 cells at 10 uM relative to control; details: values are per cent of control; how it was run: as §2
[21] = cells; details: Homo sapiens, Cancer cell lines; remark: listed apart in the source
[22] = test system: HL-60(TB); test: Growth inhibition of human HL-60(TB) cells at 10 uM relative to control; details: read-out: INH
How it was run: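 Single-dose cell line screen run by the NCI (NIH) in its human cancer cell line panel, which includes the leukemia line HL-60(TB). Percent growth inhibition was calculated by comparison with untreated samples.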

[23] = Growth inhibition of human Hs 578T cells at 10 uM relative to control; details: values are per cent of control; how it was run: as §2
[24] = test system: T47D; test: Growth inhibition of human T47D cells at 10 uM relative to control; details: values are per cent of control; how it was run: as §1
[25] = test system: MDA-MB-231; test: Growth inhibition of human MDA-MB-231 cells at 10 uM relative to control; details: values are per cent of control; how it was run: as §2
[26] = test system: HCC 2998; test: Growth inhibition of human HCC2998 cells at 10 uM relative to control; details: values are per cent of control; how it was run: as §2
[27] = test system: SK-MEL-5; test: Growth inhibition of human SK-MEL-5 cells at 10 uM relative to control; details: values are per cent of control; how it was run: as §2
[28] = test system: DU-145; test: Growth inhibition of human DU145 cells at 10 uM relative to control; details: values are per cent of control; how it was run: as §2
[29] = test system: SW-620; test: Growth inhibition of human SW620 cells at 10 uM relative to control; details: values are per cent of control; how it was run: as §1
[30] = test system: SK-MEL-2; test: Growth inhibition of human SK-MEL-2 cells at 10 uM relative to control; details: values are per cent of control; how it was run: as §2
[31] = test system: HOP-62; test: Growth inhibition of human HOP62 cells at 10 uM relative to control; details: values are per cent of control; how it was run: as §2
[32] = test system: HCT-116; test: Growth inhibition of human HCT116 cells at 10 uM relative to control; details: values are per cent of control; how it was run: as §2
[33] = test system: SF-295; test: Growth inhibition of human SF295 cells at 10 uM relative to control; details: values are per cent of control; how it was run: as §2

Compound: O=C(/C=C/c1cn(C/C=C/c2ccccc2)nn1)NO
- growth, % of control at 10 µM [1]: -32.1%
- growth, % of control at 10 µM [2]: 16.7%
- growth, % of control at 10 µM [3]: 9.7%
- growth, % of control at 10 µM [4]: 13.6%
- growth, % of control at 10 µM [5]: 9.16%
- growth, % of control at 10 µM [6]: -8.94%
- growth, % of control at 10 µM [7]: 43.3%
- growth, % of control at 10 µM [8]: 11%
- growth, % of control at 10 µM [9]: -8.37%
- growth, % of control at 10 µM [10]: -72.6%
- growth, % of control at 10 µM [11]: -75.7%
- growth, % of control at 10 µM [12]: 7.36%
- growth, % of control at 10 µM [13]: 12%
- growth, % of control at 10 µM [14]: 1.24%
- growth, % of control at 10 µM [15]: -51.2%
- growth, % of control at 10 µM [16]: 25%
- growth, % of control at 10 µM [17]: 45.8%
- inhibition at 10 µM [18]: 1%
- growth, % of control at 10 µM [19]: -42%
- growth, % of control at 10 µM [20]: 8.32%
- growth percent at 10 µM [21]: 8%
- growth, % of control at 10 µM [22]: -5.68%
- growth, % of control at 10 µM [23]: 26%
- growth, % of control at 10 µM [24]: -11.9%
- growth, % of control at 10 µM [25]: 20.9%
- growth, % of control at 10 µM [26]: -1.33%
- growth, % of control at 10 µM [27]: -79%
- growth, % of control at 10 µM [28]: -28.7%
- growth, % of control at 10 µM [29]: -61.5%
- growth, % of control at 10 µM [30]: -51.7%
- growth, % of control at 10 µM [31]: -31.7%
- growth, % of control at 10 µM [32]: -69%
- growth, % of control at 10 µM [33]: -55.5%

Source: ChEMBL document CHEMBL1140227, “Histone deacetylase inhibitors through click chemistry” (J Med Chem, 2008)
